Measured values as given in article PMC6220817 (Chemistry (Weinheim an Der Bergstrasse, Germany), 2018).
One block for each molecule: values may come before it. Ends that are not written are not given here. TMR‑5‑maleimide = tetramethylrhodamine-5-maleimide

Legend:
tubulin [1] = conditions: Reported value for the binding to tubulin; cited from earlier work
tubulin [2] = molecular target: tubulin (Sus scrofa, UniProt P02550+P02554); assay: Turbidity measurement of tubulin polymerization; type: biochemical, porcine; conditions: 10 μM compound, 4 μM tubulin, 1 mM GTP; for Stability of treated microtubules on cooling (turbidity): cooled to 4 °C for 15 min; for Turbidity (optical density at 350 nm) / tubulin polymerization: BRB80, 37 °C, 60 min
How it was run: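 Porcine brain tubulin (4 μM) with 1 mM GTP in BRB80 (80 mM PIPES pH 6.9, 1 mM MgCl2, 1 mM EGTA) at 37 °C. Test compound or taxol at 10 μM, or none. OD350 read by UV/Vis every 1 min for 60 min. Samples then held at 4 °C for 15 min and read again.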

[3] = molecular target: tubulin (α‐ and β‐tubulin dimer) (porcine (purified from porcine brain)) (UniProt P02550); assay: equilibrium dialysis
Chain of tubulin (α‐ and β‐tubulin dimer) (porcine (purified from porcine brain)) (P02550 whole entry, chain 1 of 2): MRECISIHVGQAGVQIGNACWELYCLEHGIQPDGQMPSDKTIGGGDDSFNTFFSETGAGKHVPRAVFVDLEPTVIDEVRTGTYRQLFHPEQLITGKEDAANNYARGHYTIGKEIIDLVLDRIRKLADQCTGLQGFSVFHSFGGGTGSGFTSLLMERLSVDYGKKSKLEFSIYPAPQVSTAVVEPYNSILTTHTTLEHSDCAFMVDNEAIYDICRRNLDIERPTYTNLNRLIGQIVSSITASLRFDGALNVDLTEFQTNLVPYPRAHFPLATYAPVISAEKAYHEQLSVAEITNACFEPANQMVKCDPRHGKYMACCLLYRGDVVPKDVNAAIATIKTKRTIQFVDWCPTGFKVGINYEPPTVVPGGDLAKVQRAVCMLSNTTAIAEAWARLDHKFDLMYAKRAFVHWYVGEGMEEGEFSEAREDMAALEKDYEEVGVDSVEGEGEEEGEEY
Chain of tubulin (α‐ and β‐tubulin dimer) (porcine (purified from porcine brain)) (P02554 whole entry, chain 2 of 2, further chain): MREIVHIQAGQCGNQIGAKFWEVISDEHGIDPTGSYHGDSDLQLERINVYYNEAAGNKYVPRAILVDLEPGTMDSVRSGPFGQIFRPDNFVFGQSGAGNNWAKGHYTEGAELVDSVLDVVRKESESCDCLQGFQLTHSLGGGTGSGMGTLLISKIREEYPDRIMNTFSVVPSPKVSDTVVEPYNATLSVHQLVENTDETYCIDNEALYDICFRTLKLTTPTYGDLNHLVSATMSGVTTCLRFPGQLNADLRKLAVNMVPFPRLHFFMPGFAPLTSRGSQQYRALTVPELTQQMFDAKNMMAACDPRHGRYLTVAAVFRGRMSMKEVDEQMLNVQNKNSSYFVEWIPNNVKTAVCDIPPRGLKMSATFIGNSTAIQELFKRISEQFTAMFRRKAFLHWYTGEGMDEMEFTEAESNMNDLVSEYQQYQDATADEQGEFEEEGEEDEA

Chain of tubulin (Sus scrofa, UniProt P02550+P02554) (P02554 whole entry): as the sequence (P02554 whole entry, chain 2 of 2, further chain) above
Chain of tubulin (Sus scrofa, UniProt P02550+P02554) (P02550 whole entry): as the sequence (P02550 whole entry, chain 1 of 2) above

Molecule: CC(=O)O[C@H]1C(=O)[C@@]2(C)[C@H]([C@H](OC(=O)c3ccccc3)[C@]3(O)C[C@H](OC(=O)[C@H](O)[C@@H](NC(=O)c4cccc(N(C)C)c4)c4ccccc4)C(C)=C1C3(C)C)[C@]1(OC(C)=O)CO[C@@H]1C[C@@H]2O [Taxol derivative, N‐debenzoyl‐N‐[3‐(dimethylamino)benzoyl]taxol]
Kd (tubulin [1]): 49 µM

Stability of treated microtubules on cooling (turbidity) (tubulin [2]): remained stable
Molecule: CC(=O)O[C@H]1C(=O)[C@@]2(C)[C@H]([C@H](OC(=O)c3ccccc3)[C@]3(O)C[C@H](OC(=O)[C@H](O)[C@@H](NC(=O)c4ccccc4)c4ccccc4)C(C)=C1C3(C)C)[C@]1(OC(C)=O)CO[C@@H]1C[C@@H]2O [taxol, reference compound]

Turbidity (optical density at 350 nm) / tubulin polymerization (tubulin [2]): increases the turbidity | Stability of treated microtubules on cooling (turbidity) (tubulin [2]): completely depolymerized
Molecule: H-CGGGKKHVPGGGSVQIVYKPVDL-OH [2N]

Turbidity (optical density at 350 nm) / tubulin polymerization (tubulin [2]): less effective
Molecule: H-KHQPGGGKVQIINKKLDLGGGC-OH [1C]

Turbidity (optical density at 350 nm) / tubulin polymerization (tubulin [2]): less effective
Molecule: H-KKHVPGGGSVQIVYKPVDLGGGC-OH [2C]

Turbidity (optical density at 350 nm) / tubulin polymerization (tubulin [2]): less effective
Molecule: H‐Cys(Trt)‐Gly‐Gly‐Gly‐Lys(Boc)‐His(Trt)‐Gln(Trt)‐Pro‐Gly‐Gly‐Gly‐Lys(Boc)‐Val‐Gln(Trt)‐Ile‐Ile‐Asn(Trt)‐Lys(Boc)‐Lys(Boc)‐Leu‐Asp(OtBu)‐Leu‐Alko‐PEG resin [1N]

Kd [3]: 16.7 µM
Molecule: KHQPGGGKVQIINKKLDLGGGC(TMR‑5‑maleimide) [1C‐TMR]

Kd [3]: 3.4 µM
Molecule: C(TMR‑5‑maleimide)GGGKHQPGGGKVQIINKKLDL [1N‐TMR]
